Compounds with a hit are over-represented: about 4.1% of the library has one in this group of screens.
KCNK3 block = human KCNK3 channel inhibitors, primary screen, CHO cells, FluxOR thallium flux, B-score; B-score at 10 µM; AID 602410, 2012; Potassium channel subfamily K member 3 (Homo sapiens), O14649; 0.84% of 340,000 active; FluxOR fluorescence; hits give low values;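 active means B-score under library mean minus 4 SD, starting fluorescence ratio at most library mean plus 5 SD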;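 further: more negative B-score means stronger inhibition of thallium flux through KCNK3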
KCNQ1 act = potentiators or activators of KCNQ1 channel, primary screen, cell-based, thallium flux, high-throughput. Potassium voltage-gated channel subfamily KQT member 1 (Homo sapiens), P51787. CHO-K1 KCNQ1, thallium flux FluxOR fluorescence; hits give high values. B-score at 10 µM. 0.35% of 310,000 active;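 active means fluorescence ratio B-score, a plate-corrected score, at least three library SD, with initial intensity B-score within 5 SD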
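Assay system: CHO-K1 cells stably expressing KCNQ1. Medium: assay buffer for compound exposure, DMSO matched across wells. Timing: 37 °C overnight plating, 90-min dark dye load, 20-min compound pretreatment. Signal: kinetic FluxOR fluorescence, 10 s baseline plus 110 s post-stimulus.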
hERG rescue = hERG rescue from dofetilide block, primary screen, cell-based, CHO-hERG, FluxOR thallium flux, dofetilide IC70; Voltage-gated inwardly rectifying potassium channel KCNH2 (Homo sapiens), Q12809; dofetilide IC70 present; activation (rescue from dofetilide block), less the hit threshold, % at 10 µM; 0.51% of 310,000 active;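 active means activation above the mean of controls blocked by dofetilide plus 5 SD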;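 further: thallium influx through hERG after potassium depolarization seen as dye fluorescence rise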
KCNQ1 block = inhibitors of human KCNQ1 channel, primary screen, cell-based, thallium flux, high-throughput | 1.3% of 310,000 active | CHO-K1 KCNQ1, FluxOR thallium flux fluorescence; hits give high values | B-score at 10 µM | AID 2642, 2010;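 active means compounds whose thallium flux B-score, printed positive for inhibition, exceeds three library SD while starting fluorescence stays within three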;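 further: channel opened by potassium depolarization with thallium stimulus after 20 min compound exposure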
KCNK9 inh = KCNK9 potassium channel inhibitors, primary screen, HEK293 cells, thallium flux; AID 488922, 2010; 1.2% of 310,000 active; FluxOR thallium flux fluorescence; hits give low values; Potassium channel subfamily K member 9 (Homo sapiens), Q9NPC2; B-score at 10 µM;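 active means ratio B-score over 3 SD below the library mean, with starting fluorescence within 5 SD of its mean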;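 further: negative B-score means less thallium flux so channel inhibition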
Cl transport mod = KCC2 cotransporter modulators, thallium flux, primary screen, cell-based, HEK293 KCC2, FluoZin-2 fluorescence, MLSMR; Solute carrier family 12 member 5 (Homo sapiens), Q9H2X9; 2.2% of 190,000 active; KCC2 cells, thallium flux FluoZin-2 fluorescence; B-score of Tl+ flux slope (higher = more flux/activation; lower = inhibition) at 10 µM;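 active means thallium flux slope and its plate-corrected score both differing from the plate sample mean at a set confidence after two filtering rounds, in either direction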;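 further: slope of fluorescence scaled to starting intensity during 10 to 20 s after thallium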
KCC2 secondary = KCC2 modulators in sodium-free buffer, confirmation, cell-based, HEK293 KCC2, thallium flux, secondary assay. shares compounds with Cl transport mod. FluoZin2 fluorescence; hits give high values. normalised thallium flux (F/F0 slope) at 10 µM. 15% of 3,700 active. AID 1713, 2009;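 active means thallium flux slope above the same plate's solvent-only control mean plus 3 SD; inconclusive means the two replicate wells disagree; inactive means no significant difference from solvent-only control wells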
KCC2 bumet counter = thallium flux persisting under bumetanide in KCC2 cells, confirmation, counter-screen for KCC2 modulator project, cell-based, HEK293 KCC2, FluoZin2, secondary assay 3; shares compounds with Cl transport mod; HEK293-KCC2 + bumetanide/ouabain; hits give high values; normalized thallium flux at 10 µM; 49% of 3,700 active; AID 1714, 2009;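 active means thallium entry rate above the same plate's blocked-transporter control wells by more than 3 SD; inconclusive means the two repeat wells disagree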;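 further: raw slope of fluorescence over initial fluorescence between 10 and 20 s after thallium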
KCC2 sec2 = KCC2 modulators without ouabain present, confirmation, cell-based, HEK293 KCC2, thallium flux, FluoZin2, secondary assay 2; shares compounds with Cl transport mod; thallium flux FluoZin2 fluorescence; actives lie on both sides; F/F0 rise rate, 10–20 s post-thallium; normalized thallium flux at 10 µM; 23% of 3,700 active;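 active means thallium flux slope more than 3 SD above or below the plate's solvent-only control mean, mostly below; inconclusive means the two repeat wells disagreed; inactive means no significant shift from solvent-only controls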;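 further: raw slope with 0.1% DMSO as baseline and bumetanide as block control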
HEK counter1 = thallium flux modulation in parental HEK cells, confirmation, counter-screen for KCC2 modulator project, cell-based, counterscreen 1; shares compounds with Cl transport mod; 46% of 3,700 active; AID 1716, 2009; thallium flux rate (normalised fluorescence) at 10 µM; HEK293 parental cells, thallium flux FluoZin2, ouabain; baseline-ratio fluorescence slope, 10–20 s after thallium;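 active means thallium flux rate significantly above the same plate's solvent-only control wells, beyond their mean plus 3 SD; inconclusive means the two replicate wells gave conflicting results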
KCC2 retest ouab = KCC2 inhibitors and activators, ouabain retest, confirmation, HEK-KCC2 cells | raw Tl+ flux slope (below DMSO = inhibition, above = activation) at 10 µM | HEK293-KCC2, thallium flux FluoZin2 fluorescence; bidirectional: low = inhibitor, high = activator | 48% of 3,700 active | shares compounds with Cl transport mod;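 active means thallium flux slope beyond 3 SD from same-plate DMSO control mean in most replicates, usually higher, sometimes lower; inconclusive means repeat tests gave conflicting results; inactive means no significant difference from controls in most replicates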;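 further: slope of initial-normalized fluorescence between seconds 10 and 20 after thallium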
HEK counter2 = native HEK Tl+ uptake effects, second counter-screen – HEK cells, counterscreen 2, counter-screen for KCC2 modulator project, confirmation | shares compounds with Cl transport mod | HEK293 parental, thallium flux FluoZin-2 fluorescence slope | thallium flux slope at 10 µM | 33% of 3,700 active | AID 1718, 2009;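 active means thallium flux slope above the same plate's solvent-control mean plus 3 SD in both duplicate wells; inconclusive means duplicate wells that disagreed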;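 further: run without ouabain in cells lacking the KCC2 cotransporter; slope of fluorescence scaled to its starting value between 10 and 20 s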
Starred values were filed as active, the others as inactive; i = inactive; ? = inconclusive; nt = no result given.

SMILES	KCNK3 block	KCNQ1 act	hERG rescue	KCNQ1 block	KCNK9 inh	Cl transport mod	KCC2 secondary	KCC2 bumet counter	KCC2 sec2	HEK counter1	KCC2 retest ouab	HEK counter2
CCC(Sc1nc(C)cc(=O)[nH]1)C(=O)Nc1sc2c(c1C#N)CCCC2 (stereo not given)	i	i	2	i	i	nt	0.0061	0.0045	0.026*	0.0065	0.017	0.0098
Cc1ccc(CNC(=O)c2ccc(N3CCCC3=O)cc2)cc1	i	i	-10	i	i	-4.3*	0.016	0.0046	0.029	0.0074	0.017	0.011
O=[N+]([O-])c1cccc(/C=N/n2c(COc3ccccc3)n[nH]c2=S)c1	i	i	-9	i	i	59*	0.011	0.15*	0.031	0.019*	0.059*	0.012*
Cc1ccc(COc2ccsc2-c2n[nH]c(=S)n2C)cc1	i	i	-15	i	i	nt	nt	nt	nt	nt	nt	nt
CCCCn1c(N)c(N(CCOC)C(=O)CN(C)CC(=O)Nc2ccc(Cl)c(Cl)c2)c(=O)[nH]c1=O	i	nt	nt	nt	nt	nt	nt	nt	nt	nt	nt	nt
Cc1ccc(S(=O)(=O)N2CCN(C(=O)CN3CCN(c4ccc(O)cc4)CC3)CC2)cc1	i	nt	nt	nt	nt	nt	nt	nt	nt	nt	nt	nt
CCOC(=O)C1CCN(C(=O)CSc2cc(=O)n(CC)c3ccccc23)CC1	i	i	-2	i	i	nt	nt	nt	nt	nt	nt	nt
Cc1cc(=S)[nH]c(=S)[nH]1	i	i	-8	i	i	1.3	nt	nt	nt	nt	nt	nt
O=C(c1cccc([N+](=O)[O-])c1)N1CCN(S(=O)(=O)/C=C/c2ccccc2)CC1	i	nt	nt	nt	nt	nt	nt	nt	nt	nt	nt	nt
N=C1SCC(=O)N1c1ncc(Cc2ccccc2Cl)s1	i	i	-5	i	i	11*	0.011	0.019*	0.03	0.014*	?	0.011
CCC(=O)Nc1ccc(NC(=O)c2ccco2)cc1	i	i	-8	i	i	nt	0.01	0.0094*	0.034	0.009*	0.023	?
CC1Cc2cc(/C=C3/SC(=S)NC3=O)ccc2O1 (stereo not given)	i	i	-5	i	i	81*	?	0.12*	0.05*	0.065*	0.087*	0.051*
COc1ccccc1CNC(=O)Cn1cccc1C(=O)c1ccccc1C	i	i	-8	i	i	nt	nt	nt	nt	nt	nt	nt
CC1CCc2c(sc(NC(=O)c3ccc(-c4ccccc4[N+](=O)[O-])o3)c2C#N)C1 (stereo not given)	i	i	-3	i	i	0.046	nt	nt	nt	nt	nt	nt
COCC1CCN(C(=O)c2cc(COc3ccc(C)c(C)c3)on2)C1 (stereo not given)	i	i	-5	i	i	nt	nt	nt	nt	nt	nt	nt
COc1cccc2cc(CC(=O)c3ccc(C)cc3C)c(=O)oc12	i	i	-3	i	i	nt	nt	nt	nt	nt	nt	nt
CCc1nc2c(c(=O)[nH]1)C1(CCCC1)Cc1ccccc1-2	i	i	0	i	i	nt	0.0096	0.0059	0.033	0.0074	0.023	0.01
Cc1cc(SCC(=O)NC(=O)NCc2ccco2)nc2c(C)cccc12	i	i	2	i	i	4.4*	0.0076	0.0063*	0.034	0.019*	?	0.016*
C/C(=N/NC(=S)Nc1cccc(C)c1)c1cccc([N+](=O)[O-])c1	i	10*	0	i	i	30*	0.0087	0.037*	?	0.037*	0.036*	0.027*
Cc1ccc(S(=O)(=O)NCC(=O)NNC(=O)c2ccccc2Cl)cc1C	i	nt	nt	nt	nt	nt	nt	nt	nt	nt	nt	nt
COc1ccc(C(=O)NNC(=S)NC(=O)c2ccc(Br)o2)cc1OC	i	i	-16	i	i	6.3*	0.0065	0.021*	0.038*	0.02*	?	0.021*
COC(=O)C(NS(C)(=O)=O)(c1c(C)[nH]c2ccccc12)C(F)(F)F (stereo not given)	i	i	-15	i	i	-4.4*	0.0069	?	0.027	0.0083	0.019	0.011
N#Cc1c(NC(=O)CSc2nc(N)cc(=O)[nH]2)sc2c1CCCCCC2	i	i	-10	i	i	nt	0.0062	0.0049	0.027*	0.0075	?	0.0098
O=C(Nc1nnc(-c2ccccc2Cl)o1)c1cc2cc([N+](=O)[O-])ccc2s1	nt	nt	nt	nt	nt	6.6*	0.0055	0.015*	0.034	0.016*	?	0.017*
O=[N+]([O-])c1cc(S(=O)(=O)N2CCCC2)ccc1N/N=C1/CCCc2ccccc21	i	i	-3	i	i	-4*	0.0061	0.0049	0.032	0.0081	0.019	?
Cc1cc(-c2cccs2)c(C#N)c(=S)[nH]1	i	i	-10	i	i	33*	0.024*	0.034*	?	?	0.038*	?
COC(CNC(=O)c1cccc(-n2c(=S)[nH]c3cc(Cl)ccc3c2=O)c1)OC	i	i	-11	i	i	4.4*	?	0.021*	0.034	0.015*	?	0.012*
